Experimental data taken from ChEMBL document CHEMBL1149869, “Antifungal and antimycobacterial activity of 1-(3,5-diaryl-4,5-dihydro-1H-pyrazol-4-yl)-1H-imidazole derivatives” (2008).
≈ marks a conversion by molar mass, not a printed value.

Key:
Type in all cases: functional
Candida albicans [1] = assay: Antifungal activity against Candida albicans 685 after 24 hrs
Outline: (§1)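 Clinical isolate C. albicans 685 tested by NCCLS (1997) reference broth method; compound stocks 2 mg/mL in DMSO; miconazole and amphotericin B as standards; MIC read after 24 and 48 h incubation, each determined twice in duplicate experiments.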

Candida albicans [2] = assay: Antifungal activity against Candida albicans 685 after 48 hrs; outline: as §1
[3] = test system: Mycobacterium tuberculosis; assay: Antitubercular activity against Mycobacterium tuberculosis H37Rv micro-dilution Resazurin assay
Outline: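 Microdilution Resazurin assay (MRA) run for 1 week against reference strain M. tuberculosis H37Rv. Compound stocks were 2 mg/mL in DMSO, with DMSO tested up to 2% (v/v). MIC was the lowest concentration preventing the blue-to-pink Resazurin colour change, read visually twice in duplicate experiments. Viable counts on agar from control and test wells.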

## CN1N=C(c2ccc(Br)cc2)[C@@H](n2ccnc2)[C@H]1c1ccc(Br)cc1 (racemic)
Candida albicans [1]
  MIC: 0.06 µg/mL (≈ 0.13 µM)
Candida albicans [2]
  MIC: 0.06 µg/mL (≈ 0.13 µM)
[3]
  MIC: 8 µg/mL (≈ 17.4 µM)

## Cc1ccc(C2=NN(C)[C@H](c3ccc(C)cc3)[C@@H]2n2ccnc2)cc1 (racemic)
Candida albicans [1]
  MIC: 4 µg/mL (≈ 12.1 µM)
Candida albicans [2]
  MIC: 64 µg/mL (≈ 194 µM)
[3]
  MIC: 16 µg/mL (≈ 48.4 µM)

## Brc1ccc(C2=NN[C@H](c3ccc(Br)cc3)[C@H]2n2ccnc2)cc1 (racemic)
Candida albicans [1]
  MIC: 4 µg/mL (≈ 8.97 µM)
Candida albicans [2]
  MIC: 8 µg/mL (≈ 17.9 µM)
[3]
  MIC: 8 µg/mL (≈ 17.9 µM)

## Clc1ccc(C2=NN[C@H](c3ccc(Cl)cc3)[C@H]2n2ccnc2)cc1 (racemic)
Candida albicans [1]
  MIC: 4 µg/mL (≈ 11.2 µM)
Candida albicans [2]
  MIC: 16 µg/mL (≈ 44.8 µM)
[3]
  MIC: 8 µg/mL (≈ 22.4 µM)

## Clc1ccc(C2=NN[C@H](c3ccc(Cl)cc3Cl)[C@H]2n2ccnc2)c(Cl)c1 (racemic)
Candida albicans [1]
  MIC: 8 µg/mL (≈ 18.8 µM)
Candida albicans [2]
  MIC: 64 µg/mL (≈ 150 µM)
[3]
  MIC: 8 µg/mL (≈ 18.8 µM)

## CN1N=C(c2ccc(Cl)cc2)[C@@H](n2ccnc2)[C@H]1c1ccc(Cl)cc1 (racemic)
Candida albicans [1]
  MIC: 0.06 µg/mL (≈ 0.162 µM)
Candida albicans [2]
  MIC: 0.06 µg/mL (≈ 0.162 µM)
[3]
  MIC: 8 µg/mL (≈ 21.5 µM)

## CN1N=C(c2ccc(Cl)cc2Cl)[C@@H](n2ccnc2)[C@H]1c1ccc(Cl)cc1Cl (racemic)
Candida albicans [1]
  MIC: 0.12 µg/mL (≈ 0.273 µM)
Candida albicans [2]
  MIC: 32 µg/mL (≈ 72.7 µM)
[3]
  MIC: 16 µg/mL (≈ 36.4 µM)

## Cc1ccc(C2=NN[C@@H](c3ccc(C)cc3)[C@@H]2n2ccnc2)cc1 (racemic)
Candida albicans [1]
  MIC: 8 µg/mL (≈ 25.3 µM)
Candida albicans [2]
  MIC: 64 µg/mL (≈ 202 µM)
[3]
  MIC: 16 µg/mL (≈ 50.6 µM)

## c1ccc(C2=NN(c3ccccc3)[C@H](c3ccccc3)[C@H]2n2ccnc2)cc1 (racemic)
Candida albicans [1]
  MIC: 0.06 µg/mL (≈ 0.165 µM)
Candida albicans [2]
  MIC: 1 µg/mL (≈ 2.74 µM)
[3]
  MIC: 8 µg/mL (≈ 22 µM)

## Cc1ccc(C2=NN(c3ccccc3)[C@H](c3ccc(C)cc3)[C@H]2n2ccnc2)cc1 (racemic)
Candida albicans [1]
  MIC: 8 µg/mL (≈ 20.4 µM)
Candida albicans [2]
  MIC: 64 µg/mL (≈ 163 µM)
[3]
  MIC: 4 µg/mL (≈ 10.2 µM)

## Brc1ccc(C2=NN(c3ccccc3)[C@H](c3ccc(Br)cc3)[C@H]2n2ccnc2)cc1 (racemic)
Candida albicans [1]
  MIC: 1 µg/mL (≈ 1.91 µM)
Candida albicans [2]
  MIC: 64 µg/mL (≈ 123 µM)
[3]
  MIC: 8 µg/mL (≈ 15.3 µM)

## Clc1ccc(C2=NN(c3ccccc3)[C@H](c3ccc(Cl)cc3Cl)[C@H]2n2ccnc2)c(Cl)c1 (racemic)
Candida albicans [1]
  MIC: 2 µg/mL (≈ 3.98 µM)
Candida albicans [2]
  MIC: > 64 µg/mL
[3]
  MIC: 4 µg/mL (≈ 7.96 µM)

## Cc1ccc(C2=NN(c3ccc(F)cc3)[C@H](c3ccc(C)cc3)[C@H]2n2ccnc2)cc1 (racemic)
Candida albicans [1]
  MIC: 64 µg/mL (≈ 156 µM)
Candida albicans [2]
  MIC: 64 µg/mL (≈ 156 µM)
[3]
  MIC: 4 µg/mL (≈ 9.74 µM)

## Fc1ccc(N2N=C(c3ccc(Cl)cc3)[C@H](n3ccnc3)[C@H]2c2ccc(Cl)cc2)cc1 (racemic)
Candida albicans [1]
  MIC: 2 µg/mL (≈ 4.43 µM)
Candida albicans [2]
  MIC: > 64 µg/mL
[3]
  MIC: 4 µg/mL (≈ 8.86 µM)

## Fc1ccc(N2N=C(c3ccc(Br)cc3)[C@H](n3ccnc3)[C@H]2c2ccc(Br)cc2)cc1 (racemic)
Candida albicans [1]
  MIC: 8 µg/mL (≈ 14.8 µM)
Candida albicans [2]
  MIC: > 64 µg/mL
[3]
  MIC: 4 µg/mL (≈ 7.4 µM)

## Fc1ccc(N2N=C(c3ccccc3)[C@H](n3ccnc3)[C@H]2c2ccccc2)cc1 (racemic)
Candida albicans [1]
  MIC: 0.06 µg/mL (≈ 0.157 µM)
Candida albicans [2]
  MIC: 1 µg/mL (≈ 2.61 µM)
[3]
  MIC: 8 µg/mL (≈ 20.9 µM)

## Fc1ccc(N2N=C(c3ccc(Cl)cc3Cl)[C@@H](n3ccnc3)[C@@H]2c2ccc(Cl)cc2Cl)cc1 (racemic)
Candida albicans [1]
  MIC: 1 µg/mL (≈ 1.92 µM)
Candida albicans [2]
  MIC: > 64 µg/mL
[3]
  MIC: 16 µg/mL (≈ 30.8 µM)

## Clc1ccc(C2=NN(c3ccccc3)[C@H](c3ccc(Cl)cc3)[C@H]2n2ccnc2)cc1 (racemic)
Candida albicans [1]
  MIC: 2 µg/mL (≈ 4.62 µM)
Candida albicans [2]
  MIC: 64 µg/mL (≈ 148 µM)
[3]
  MIC: 4 µg/mL (≈ 9.23 µM)

## c1ccc(C2=NN[C@H](c3ccccc3)[C@H]2n2ccnc2)cc1 (racemic)
Candida albicans [1]
  MIC: 16 µg/mL (≈ 55.5 µM)
Candida albicans [2]
  MIC: > 64 µg/mL
[3]
  MIC: 16 µg/mL (≈ 55.5 µM)

## CN1N=C(c2ccccc2)[C@@H](n2ccnc2)[C@H]1c1ccccc1 (racemic)
Candida albicans [1]
  MIC: 1 µg/mL (≈ 3.31 µM)
Candida albicans [2]
  MIC: 64 µg/mL (≈ 212 µM)
[3]
  MIC: 8 µg/mL (≈ 26.5 µM)

## C[C@@H]1[C@H](O)[C@@H](C)/C=C/C=C/C=C/C=C/C=C/C=C/C=C/[C@H](O[C@@H]2O[C@H](C)[C@@H](O)[C@H](N)[C@@H]2O)C[C@@H]2O[C@](O)(C[C@@H](O)C[C@@H](O)[C@H](O)CC[C@@H](O)C[C@@H](O)CC(=O)O[C@H]1C)C[C@H](O)[C@H]2C(=O)O [AMPHOTERICIN B]
Candida albicans [1]
  MIC: 1 µg/mL (≈ 1.08 µM)
Candida albicans [2]
  MIC: 1 µg/mL (≈ 1.08 µM)

## NNC(=O)c1ccncc1 [ISONIAZID]
[3]
  MIC: 0.5 µg/mL (≈ 3.65 µM)

## Clc1ccc(COC(Cn2ccnc2)c2ccc(Cl)cc2Cl)c(Cl)c1 (stereo not given) [MICONAZOLE]
Candida albicans [1]
  MIC: 0.06 µg/mL (≈ 0.144 µM)
Candida albicans [2]
  MIC: 0.12 µg/mL (≈ 0.288 µM)
